Experiments:
[1] = molecular target: T1, Human immunodeficiency virus type 1 reverse transcriptase (Human immunodeficiency virus 1, UniProt Q72547); assay: Inhibition of polymerase activity of HIV1 reverse transcriptase using poly(rA)-oligo(dT)16 and [3H]-TTP incubated for 20 mins by liquid scintillation spectrometry
Method in brief: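 Reaction mix: 10 µM [3H]-TTP, 40 nM poly(rA)-oligo(dT)16, 50 mM Tris-HCl pH 7.4 (37°C), 60 mM KCl, 5 mM MgCl2. Started with 10 nM RT; 20 min at 37°C. Quenched in ice-cold 10% TCA with 20 mM sodium pyrophosphate, then glass-fibre filtered and washed with TCA and ethanol. Label incorporation read by liquid scintillation.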

[2] = molecular target: T1, Human immunodeficiency virus type 1 reverse transcriptase; assay: Inhibition of re-constituted HIV1 reverse transcriptase RNase H domain fragment
Method in brief: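 Secondary check using a catalytically active, isolated HIV RNase H domain fragment (reconstituted) with duplex substrate HTS-1.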

[3] = molecular target: T1, Human immunodeficiency virus type 1 reverse transcriptase; assay: Inhibition of RNase H activity of full length recombinant HIV1 reverse transcriptase assessed as reduction in nonspecific internal cleavage using HTS1 substrate; conditions: read-out: IC50
Method in brief: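 Recombinant p66/p51 RT heterodimer. Fluorescent RNA/DNA duplex substrate HTS-1 measures internal cleavage. IC50 is the mean of at least three independent experiments.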

[4] = molecular target: T1, Human immunodeficiency virus type 1 reverse transcriptase; assay: Inhibition of RNase H activity of full length recombinant HIV1 reverse transcriptase assessed as reduction in DNA 3'-end cleavage using HTS2 substrate
Method in brief: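 Recombinant p66/p51 RT heterodimer. Fluorescent RNA/DNA duplex substrate HTS-2 reports DNA 3′-end-directed (polymerase-dependent) cleavage. IC50 is the mean of at least three independent experiments.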

[5] = Toxicity against human HeLa P4/R5 cells; format: cell-based
[6] = molecular target: T1, Human immunodeficiency virus type 1 reverse transcriptase; assay: Inhibition of RNase H activity of full length recombinant HIV1 reverse transcriptase assessed as reduction in RNA 5'-end directed cleavage using HTS3 substrate

Compound | IC50 [1] | IC50 ([2]; read-out: IC50) | IC50 [3] | IC50 ([4]; read-out: IC50) | CC50 [5] | IC50 ([6]; read-out: IC50) | IC50 [4] | IC50 [6] | IC50 ([1]; read-out: IC50) | IC50 [2]
COc1cccc(-c2cccc(Oc3cc(=O)n(O)c(=O)n3C)c2)c1 | Not Active | 3.6 µM | 1 µM | 17 µM | 5 µM | 9.4 µM | – | – | – | –
Cc1noc(C)c1-c1ccccc1Nc1cc(=O)n(O)c(=O)n1C | Not Active | – | 6.6 µM | – | – | – | Not Active | Not Active | – | –
O=c1nc(Nc2ccc(-c3cnc4ccccc4c3)cc2)c2cccnc2n1O | – | – | – | – | 2 µM | – | – | – | – | –
Cc1ccc(-c2ccc(Nc3cc(=O)n(O)c(=O)n3C)cc2)cc1 | Not Active | 1.9 µM | 2.7 µM | 6.5 µM | 5 µM | 6.6 µM | – | – | – | –
Cn1c(Oc2ccc(-c3ccc(Cl)cc3)cc2)cc(=O)n(O)c1=O | Not Active | – | 2.4 µM | – | – | 11 µM | Not Active | – | – | –
Cn1c(Oc2ccc(-c3cccc(C#N)c3)cc2)cc(=O)n(O)c1=O | Not Active | – | 1.9 µM | 13 µM | – | 11 µM | – | – | – | –
COc1cc(OC)cc(-c2cccc(Nc3cc(=O)n(O)c(=O)n3C)c2)c1 | Not Active | 1.4 µM | 0.6 µM | 2.8 µM | 10 µM | 4 µM | – | – | – | –
Cn1c(Nc2ccc(-c3ccccc3)cc2)cc(=O)n(O)c1=O | Not Active | 1.7 µM | 0.8 µM | 3.5 µM | 6 µM | 5.1 µM | – | – | – | –
COc1ccc(-c2ccc(Nc3cc(=O)n(O)c(=O)n3C)cc2)c(OC)c1 | Not Active | – | 1.5 µM | 4.3 µM | – | 5.3 µM | – | – | – | –
COc1ccccc1-c1cccc(Oc2cc(=O)n(O)c(=O)n2C)c1 | Not Active | 4.4 µM | 2.5 µM | – | 6 µM | 13 µM | Not Active | – | – | –
O=c1cc(Nc2cccc(-c3ccc(Cl)cc3)c2)[nH]c(=O)n1O | – | – | 0.22 µM | 0.45 µM | – | 0.37 µM | – | – | 0.86 µM | –
Cn1c(Nc2cccc(-c3cncnc3)c2)cc(=O)n(O)c1=O | Not Active | 0.9 µM | 1.4 µM | 4.1 µM | > 25 µM | 3.9 µM | – | – | – | –
O=c1cc(Nc2ccc(-c3ccc(Cl)cc3)cc2)[nH]c(=O)n1O | – | – | 0.47 µM | 0.66 µM | – | 0.6 µM | – | – | 0.99 µM | –
COc1cccc(OC)c1-c1cccc(Nc2cc(=O)n(O)c(=O)n2C)c1 | Not Active | 1.2 µM | 1.9 µM | 6.9 µM | 8 µM | 4.5 µM | – | – | – | –
Cn1c(Oc2cccc(-c3ccc(C(F)(F)F)cc3)c2)cc(=O)n(O)c1=O | Not Active | – | 9.5 µM | – | > 25 µM | – | Not Active | Not Active | – | Not Active
Cn1c(Nc2cccc(-c3ccc(O)cc3)c2)cc(=O)n(O)c1=O | – | – | 0.75 µM | 3.8 µM | – | 2.7 µM | – | – | 12 µM | –
Cn1c(Oc2ccc(-c3ccc(C(F)(F)F)cc3)cc2)cc(=O)n(O)c1=O | Not Active | – | 6.2 µM | – | – | – | Not Active | Not Active | – | –
Cn1c(Oc2ccc(-c3ccncc3)cc2)cc(=O)n(O)c1=O | Not Active | – | 3.7 µM | – | – | 10 µM | Not Active | – | – | –
COc1ccc(-c2cccc(Nc3cc(=O)n(O)c(=O)n3C)c2)cc1OC | – | 0.9 µM | 0.5 µM | 2.2 µM | 10 µM | 3 µM | – | – | 5.8 µM | –
Cc1ccc(-c2cccc(Nc3cc(=O)n(O)c(=O)n3C)c2)cc1 | – | – | 1.7 µM | 7.2 µM | – | 6.2 µM | – | – | 17 µM | –
O=c1cc(Nc2ccc(-c3ccccc3)cc2)[nH]c(=O)n1O | – | 0.15 µM | 0.25 µM | 0.3 µM | > 25 µM | 0.3 µM | – | – | 2 µM | –
O=c1cc(Nc2ccc(-c3ccccc3O)cc2)[nH]c(=O)n1O | – | – | 0.24 µM | 0.49 µM | – | 0.46 µM | – | – | 0.83 µM | –
COc1ccccc1-c1cccc(Nc2cc(=O)n(O)c(=O)n2C)c1 | – | 1 µM | 1.2 µM | 2.1 µM | 6 µM | 3.8 µM | – | – | 6.6 µM | –
